Converted amounts (≈) assume the structure as drawn.
Test system: Staphylococcus capitis
Experiment: Antibacterial activity against Methicillin-resistant Staphylococcus capitis MB71 after 24 hrs by microdilution assay
Type: functional
Conditions: MB71, 24 h
How it was run: (§1)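 Broth microdilution MIC, run as in an earlier cited report. Strains are clinical isolates identified by standard methods and MALDI-TOF; E. faecalis MB19 and MB51 are Ligurian seawater isolates. Highest concentration tested was 128 μg/mL. MICs are given in μg/mL and μM, with oxacillin and vancomycin as reference antibiotics.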

| SMILES | MIC [µM] |
| --- | --- |
| COC(=O)[C@]1(C)CCC[C@@]2(C)[C@H]1[C@@H](O)C[C@@](C)(O)[C@@H]2CC/C(C)=C/C[C@H]1OC(=O)C=C1C | 286 (≈ 128 µg/mL) |

Test system: Staphylococcus hominis
Experiment: Antibacterial activity against Methicillin-resistant Staphylococcus hominis MB124 after 24 hrs by microdilution assay
Type: functional
Conditions: MB124, 24 h
How it was run: as §1

| SMILES | MIC [µM] |
| --- | --- |
| COC(=O)[C@]1(C)CCC[C@@]2(C)[C@H]1[C@@H](O)C[C@@](C)(O)[C@@H]2CC/C(C)=C/C[C@H]1OC(=O)C=C1C | 286 (≈ 128 µg/mL) |

Test system: Enterococcus gallinarum
Experiment: Antibacterial activity against Vancomycin resistant Enterococcus gallinarum MB111 after 24 hrs by microdilution assay
Type: functional
Conditions: MB111, 24 h
How it was run: as §1

| SMILES | MIC [µM] |
| --- | --- |
| COC(=O)[C@]1(C)CCC[C@@]2(C)[C@H]1[C@@H](O)C[C@@](C)(O)[C@@H]2CC/C(C)=C/C[C@H]1OC(=O)C=C1C | 286 (≈ 128 µg/mL) |

Test system: Enterococcus faecium
Experiment: Bacteriostatic activity against Enterococcus faecium MB152 assessed as ratio of reduction in bacterial growth by measuring order of magnitude at 4 times MIC by time kill assay
Type: functional
Conditions: not given
How it was run: (§2)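 Time-kill curves: viable cell counts of susceptible strains recorded with or without compound at 4 × MIC.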

| SMILES | Ratio |
| --- | --- |
| COC(=O)[C@]1(C)CCC[C@@]2(C)[C@H]1[C@@H](O)C[C@@](C)(O)[C@@H]2CC/C(C)=C/C[C@H]1OC(=O)C=C1C | 1 - 2 |

Test system: Staphylococcus lugdunensis
Experiment: Antibacterial activity against Staphylococcus lugdunensis MB96 after 24 hrs by microdilution assay
Type: functional
Conditions: MB96, 24 h
How it was run: (§3)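 Broth microdilution MIC against clinical or seawater-isolated strains (identified by standard procedures and MALDI-TOF), with compound solutions and testing as in earlier work. MIC reported in μg/mL and μM.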

| SMILES | MIC [µg/mL] |
| --- | --- |
| COC(=O)[C@]1(C)CCC[C@@]2(C)[C@H]1[C@@H](O)C[C@@](C)(O)[C@@H]2CC/C(C)=C/C[C@H]1OC(=O)C=C1C | > 128 |

Test system: Enterococcus faecalis
Experiment: Antibacterial activity against Vancomycin resistant Enterococcus faecalis MB1 after 24 hrs by microdilution assay
Type: functional
Conditions: MB1, 24 h
How it was run: as §1

| SMILES | MIC [µM] |
| --- | --- |
| COC(=O)[C@]1(C)CCC[C@@]2(C)[C@H]1[C@@H](O)C[C@@](C)(O)[C@@H]2CC/C(C)=C/C[C@H]1OC(=O)C=C1C | 143 (≈ 64.1 µg/mL) |

Test system: Enterococcus avium
Experiment: Antibacterial activity against Enterococcus avium MB119 after 24 hrs by microdilution assay
Type: functional
Conditions: MB119, 24 h
How it was run: as §3

| SMILES | MIC [µM] |
| --- | --- |
| COC(=O)[C@]1(C)CCC[C@@]2(C)[C@H]1[C@@H](O)C[C@@](C)(O)[C@@H]2CC/C(C)=C/C[C@H]1OC(=O)C=C1C | 143 (≈ 64.1 µg/mL) |

Test system: Staphylococcus warneri
Experiment: Antibacterial activity against Methicillin-resistant Staphylococcus warneri MB74 after 24 hrs by microdilution assay
Type: functional
Conditions: MB74, 24 h
How it was run: as §1

| SMILES | MIC [µM] |
| --- | --- |
| COC(=O)[C@]1(C)CCC[C@@]2(C)[C@H]1[C@@H](O)C[C@@](C)(O)[C@@H]2CC/C(C)=C/C[C@H]1OC(=O)C=C1C | 286 (≈ 128 µg/mL) |

Test system: Staphylococcus saprophyticus
Experiment: Antibacterial activity against Staphylococcus saprophyticus MB41 after 24 hrs by microdilution assay
Type: functional
Conditions: MB41, 24 h
How it was run: as §3

| SMILES | MIC [µg/mL] |
| --- | --- |
| COC(=O)[C@]1(C)CCC[C@@]2(C)[C@H]1[C@@H](O)C[C@@](C)(O)[C@@H]2CC/C(C)=C/C[C@H]1OC(=O)C=C1C | > 128 |

Test system: Staphylococcus simulans
Experiment: Antibacterial activity against Staphylococcus simulans MB94 after 24 hrs by microdilution assay
Type: functional
Conditions: MB94, 24 h
How it was run: as §3

| SMILES | MIC [µg/mL] |
| --- | --- |
| COC(=O)[C@]1(C)CCC[C@@]2(C)[C@H]1[C@@H](O)C[C@@](C)(O)[C@@H]2CC/C(C)=C/C[C@H]1OC(=O)C=C1C | > 128 |

Test system: Staphylococcus epidermidis
Experiment: Antibacterial activity against Methicillin-resistant Staphylococcus epidermidis MB169 after 24 hrs by microdilution assay
Type: functional
Conditions: MB169, 24 h
How it was run: as §1

| SMILES | MIC [µg/mL] |
| --- | --- |
| COC(=O)[C@]1(C)CCC[C@@]2(C)[C@H]1[C@@H](O)C[C@@](C)(O)[C@@H]2CC/C(C)=C/C[C@H]1OC(=O)C=C1C | > 128 |

Test system: Enterococcus faecium
Experiment: Antibacterial activity against Enterococcus faecium MB2 after 24 hrs by microdilution assay
Type: functional
Conditions: MB2, 24 h
How it was run: as §3

| SMILES | MIC [µM] |
| --- | --- |
| COC(=O)[C@]1(C)CCC[C@@]2(C)[C@H]1[C@@H](O)C[C@@](C)(O)[C@@H]2CC/C(C)=C/C[C@H]1OC(=O)C=C1C | 286 (≈ 128 µg/mL) |

Test system: Staphylococcus aureus
Experiment: Antibacterial activity against Methicillin-resistant Staphylococcus aureus MB18 after 24 hrs by microdilution assay
Type: functional
Conditions: MB18, 24 h
How it was run: as §1

| SMILES | MIC [µM] |
| --- | --- |
| COC(=O)[C@]1(C)CCC[C@@]2(C)[C@H]1[C@@H](O)C[C@@](C)(O)[C@@H]2CC/C(C)=C/C[C@H]1OC(=O)C=C1C | 286 (≈ 128 µg/mL) |

Test system: Enterococcus durans
Experiment: Antibacterial activity against Enterococcus durans MB113 after 24 hrs by microdilution assay
Type: functional
Conditions: MB113, 24 h
How it was run: as §3

| SMILES | MIC [µM] |
| --- | --- |
| COC(=O)[C@]1(C)CCC[C@@]2(C)[C@H]1[C@@H](O)C[C@@](C)(O)[C@@H]2CC/C(C)=C/C[C@H]1OC(=O)C=C1C | 286 (≈ 128 µg/mL) |

Test system: Enterococcus faecalis
Experiment: Antibacterial activity against Vancomycin resistant Enterococcus faecalis MB19 after 24 hrs by microdilution assay
Type: functional
Conditions: MB19, 24 h
How it was run: as §1

| SMILES | MIC [µM] |
| --- | --- |
| COC(=O)[C@]1(C)CCC[C@@]2(C)[C@H]1[C@@H](O)C[C@@](C)(O)[C@@H]2CC/C(C)=C/C[C@H]1OC(=O)C=C1C | 286 (≈ 128 µg/mL) |

Test system: Enterococcus faecalis
Experiment: Antibacterial activity against Vancomycin resistant Enterococcus faecalis MB51 after 24 hrs by microdilution assay
Type: functional
Conditions: MB51, 24 h
How it was run: as §1

| SMILES | MIC [µM] |
| --- | --- |
| COC(=O)[C@]1(C)CCC[C@@]2(C)[C@H]1[C@@H](O)C[C@@](C)(O)[C@@H]2CC/C(C)=C/C[C@H]1OC(=O)C=C1C | 143 (≈ 64.1 µg/mL) |

Test system: Enterococcus faecium
Experiment: Antibacterial activity against Enterococcus faecium MB152 after 24 hrs by microdilution assay
Type: functional
Conditions: MB152, 24 h
How it was run: as §3

| SMILES | MIC [µM] |
| --- | --- |
| COC(=O)[C@]1(C)CCC[C@@]2(C)[C@H]1[C@@H](O)C[C@@](C)(O)[C@@H]2CC/C(C)=C/C[C@H]1OC(=O)C=C1C | 143 (≈ 64.1 µg/mL) |

Organism: Bos taurus
Experiment: Modulation of ATP synthase in bovine rod outer segments assessed as inhibition of ATP production at 80 ug/ml in presence of Ap5A adenylate kinase inhibitor by luciferin/luciferase chemiluminescent method relative to control
Conditions: not given
How it was run: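 Bovine rod OS (5 μg) preincubated 5 min at 37 °C in Tris/HCl pH 7.4 with KCl, EGTA, MgCl2, 0.6 mM ouabain, 0.25 mM Ap5A, 5 mM KH2PO4, 20 mM succinate, 0.35 mM NADH and ampicillin. Synthesis started with 0.1 mM ADP and stopped with perchloric acid. ATP read by luciferin/luciferase luminescence. Samples at 80 μg/mL; 30 μM resveratrol as positive control. Triplicates, ANOVA/Bonferroni.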

| SMILES | inhibition [%] |
| --- | --- |
| COC(=O)[C@]1(C)CCC[C@@]2(C)[C@H]1[C@@H](O)C[C@@](C)(O)[C@@H]2CC/C(C)=C/C[C@H]1OC(=O)C=C1C | 60 |

Test system: Enterococcus faecalis
Experiment: Antibacterial activity against Enterococcus faecalis MB76 after 24 hrs by microdilution assay
Type: functional
Conditions: MB76, 24 h
How it was run: as §1

| SMILES | MIC [µM] |
| --- | --- |
| COC(=O)[C@]1(C)CCC[C@@]2(C)[C@H]1[C@@H](O)C[C@@](C)(O)[C@@H]2CC/C(C)=C/C[C@H]1OC(=O)C=C1C | 286 (≈ 128 µg/mL) |

Test system: Enterococcus faecalis
Experiment: Bacteriostatic activity against Enterococcus faecalis MB1 assessed as ratio of reduction in bacterial growth at 4 times MIC by time kill assay
Type: functional
Conditions: not given
How it was run: as §2

| SMILES | Ratio |
| --- | --- |
| COC(=O)[C@]1(C)CCC[C@@]2(C)[C@H]1[C@@H](O)C[C@@](C)(O)[C@@H]2CC/C(C)=C/C[C@H]1OC(=O)C=C1C | 1 - 2 |

Test system: Staphylococcus epidermidis
Experiment: Antibacterial activity against Methicillin-resistant Staphylococcus epidermidis MB165 after 24 hrs by microdilution assay
Type: functional
Conditions: MB165, 24 h
How it was run: as §1

| SMILES | MIC [µM] |
| --- | --- |
| COC(=O)[C@]1(C)CCC[C@@]2(C)[C@H]1[C@@H](O)C[C@@](C)(O)[C@@H]2CC/C(C)=C/C[C@H]1OC(=O)C=C1C | 286 (≈ 128 µg/mL) |

Test system: Enterococcus faecium
Experiment: Antibacterial activity against Enterococcus faecium MB3 after 24 hrs by microdilution assay
Type: functional
Conditions: MB3, 24 h
How it was run: as §3

| SMILES | MIC [µM] |
| --- | --- |
| COC(=O)[C@]1(C)CCC[C@@]2(C)[C@H]1[C@@H](O)C[C@@](C)(O)[C@@H]2CC/C(C)=C/C[C@H]1OC(=O)C=C1C | 286 (≈ 128 µg/mL) |

Test system: Staphylococcus aureus
Experiment: Antibacterial activity against Methicillin-resistant Staphylococcus aureus MB188 after 24 hrs by microdilution assay
Type: functional
Conditions: MB188, 24 h
How it was run: as §1

| SMILES | MIC [µg/mL] |
| --- | --- |
| COC(=O)[C@]1(C)CCC[C@@]2(C)[C@H]1[C@@H](O)C[C@@](C)(O)[C@@H]2CC/C(C)=C/C[C@H]1OC(=O)C=C1C | > 128 |

Test system: Enterococcus casseliflavus
Experiment: Antibacterial activity against Vancomycin resistant Enterococcus casseliflavus MB159 after 24 hrs by microdilution assay
Type: functional
Conditions: MB159, 24 h
How it was run: as §1

| SMILES | MIC [µM] |
| --- | --- |
| COC(=O)[C@]1(C)CCC[C@@]2(C)[C@H]1[C@@H](O)C[C@@](C)(O)[C@@H]2CC/C(C)=C/C[C@H]1OC(=O)C=C1C | 143 (≈ 64.1 µg/mL) |

Test system: Staphylococcus haemolyticus
Experiment: Antibacterial activity against Methicillin-resistant Staphylococcus haemolyticus MB115 after 24 hrs by microdilution assay
Type: functional
Conditions: MB115, 24 h
How it was run: as §1

| SMILES | MIC [µg/mL] |
| --- | --- |
| COC(=O)[C@]1(C)CCC[C@@]2(C)[C@H]1[C@@H](O)C[C@@](C)(O)[C@@H]2CC/C(C)=C/C[C@H]1OC(=O)C=C1C | > 128 |
